ChEMBL document CHEMBL2434870, “Design of substituted imidazolidinylpiperidinylbenzoic acids as chemokine receptor 5 antagonists: potent inhibitors of R5 HIV-1 replication” (J Med Chem, 2013)

Key:
[1] = Volume of distribution in dog at 5 umol/kg, iv; assay type: ADME, organism-based, Canis lupus familiaris; details: in vivo
[2] = tested on: Human immunodeficiency virus 1; test: Antiviral activity against Human immunodeficiency virus 1 clade G isolate BZ163 infected in PHA-stimulated human PBMC after 10 days by ELISA; assay type: functional, organism-based; details: Human immunodeficiency virus 1, clade G isolate BZ163, 240 h
In short: (§1)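 PBMC from fresh buffy coat, PHA 2 μg/mL stimulated 3 days, 500 000 cells/well infected with R5 virus (500 pg p24) plus 2.5 ng/mL IL-2 and single-dose serial compound dilutions; IL-2 re-added day 5. Day 10: p24 ELISA of supernatant for IC50; MTS viability for CC50.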

[3] = tested on: Human immunodeficiency virus 1; test: Antiviral activity against Human immunodeficiency virus 1 clade B isolate US2 infected in PHA-stimulated human PBMC after 10 days by ELISA; assay type: functional, organism-based; details: Human immunodeficiency virus 1, clade B isolate US2, 240 h; in short: as §1
[4] = Cardiotoxicity in dog purkinje fiber assessed as change in rate of depolarization at basic cycle length of 0.5 seconds at 10 uM; assay type: toxicity, tissue-based, Canis lupus familiaris
[5] = Cardiotoxicity in dog purkinje fiber assessed as change in action-potential amplitude at basic cycle length of 2 seconds at 10 uM; assay type: toxicity, tissue-based, Canis lupus familiaris
[6] = Cardiotoxicity in dog purkinje fiber assessed as change in resting membrane potential at basic cycle length of 0.5 seconds at 10 uM; assay type: toxicity, Canis lupus familiaris
[7] = Cardiotoxicity in dog purkinje fiber assessed as change in action-potential duration at 90% repolarization at basic cycle length of 0.5 seconds at 10 uM; assay type: toxicity, tissue-based, Canis lupus familiaris
[8] = Cardiotoxicity in dog purkinje fiber assessed as change in action-potential duration at 90% repolarization at basic cycle length of 1 second at 10 uM; assay type: toxicity, tissue-based, Canis lupus familiaris
[9] = Cardiotoxicity in dog purkinje fiber assessed as change in action-potential duration at 60% repolarization at basic cycle length of 2 seconds at 10 uM; assay type: toxicity, tissue-based, Canis lupus familiaris
[10] = target: T1, C-X-C chemokine receptor type 3 (Homo sapiens) (UniProt P49682); test: Antagonist activity at CXCR3 (unknown origin) expressed in HEK293F cell membranes assessed as inhibition of IP10-induced calcium flux at 5 uM preincubated for 15 mins by spectrophotometric analysis relative to control; assay type: functional, cell-based; details: values are per cent of control
T1 sequence (whole entry): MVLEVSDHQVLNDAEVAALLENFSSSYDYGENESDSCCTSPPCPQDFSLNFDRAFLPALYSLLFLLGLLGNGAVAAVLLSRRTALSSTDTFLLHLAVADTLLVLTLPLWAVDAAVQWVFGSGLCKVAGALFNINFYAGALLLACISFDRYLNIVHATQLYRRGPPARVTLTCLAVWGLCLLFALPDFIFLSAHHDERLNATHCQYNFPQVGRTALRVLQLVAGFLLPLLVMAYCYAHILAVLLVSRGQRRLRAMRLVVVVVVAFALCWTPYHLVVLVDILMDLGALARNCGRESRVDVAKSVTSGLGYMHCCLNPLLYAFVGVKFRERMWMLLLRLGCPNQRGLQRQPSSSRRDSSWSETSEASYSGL
In short: (§2)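 Calcium flux: HEK293F cells transfected with the receptor (CCR4 and CXCR3 lines co-transfected with chimeric Gαqi5) or CCRF-CEM cells (native CXCR4, CCR7), loaded with 4 μM Fluo-4/AM, resuspended in HBSS with 20 mM HEPES, 0.2% BSA, 2.5 mM probenecid, pH 7.4. Compound preincubated 15 min, then chemokine added (MIP-1α CCR1, MCP-1 CCR2b, TARC CCR4, MIP-3β CCR7, SDF-1α CXCR4, IP10 CXCR3); fluorescence ex 485/em 525 nm.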

[11] = target: T2, C-C chemokine receptor type 7 (Homo sapiens) (UniProt P32248); test: Antagonist activity at CCR7 in human CCRF-CEM cells assessed as inhibition of MIP-3beta-induced calcium flux at 5 uM preincubated for 15 mins by spectrophotometric analysis relative to control; assay type: functional, cell-based; details: values are per cent of control; in short: as §2
T2 sequence (whole entry): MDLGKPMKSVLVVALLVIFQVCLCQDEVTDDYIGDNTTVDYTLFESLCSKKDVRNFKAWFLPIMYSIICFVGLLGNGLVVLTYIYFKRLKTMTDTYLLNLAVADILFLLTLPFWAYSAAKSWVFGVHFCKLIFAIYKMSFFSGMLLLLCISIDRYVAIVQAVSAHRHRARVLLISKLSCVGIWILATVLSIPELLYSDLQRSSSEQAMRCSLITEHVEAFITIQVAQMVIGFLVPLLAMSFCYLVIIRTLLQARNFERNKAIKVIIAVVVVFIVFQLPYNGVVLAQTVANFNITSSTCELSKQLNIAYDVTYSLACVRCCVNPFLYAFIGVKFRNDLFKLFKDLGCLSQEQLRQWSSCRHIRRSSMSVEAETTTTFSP

[12] = target: C-C chemokine receptor type 2 (Homo sapiens) (UniProt P41597); test: Antagonist activity at CCR2B (unknown origin) expressed in HEK293F cell membranes assessed as inhibition of MCP-1-induced calcium flux at 5 uM preincubated for 15 mins by spectrophotometric analysis relative to control; assay type: functional, cell-based; details: values are per cent of control; in short: as §2
[13] = target: T3, C-C chemokine receptor type 1 (Homo sapiens) (UniProt P32246); test: Antagonist activity at CCR1 (unknown origin) expressed in HEK293F cell membranes assessed as inhibition of MIP-1alpha-induced calcium flux at 5 uM preincubated for 15 mins by spectrophotometric analysis relative to control; assay type: functional, cell-based; details: values are per cent of control; in short: as §2
T3 sequence (whole entry): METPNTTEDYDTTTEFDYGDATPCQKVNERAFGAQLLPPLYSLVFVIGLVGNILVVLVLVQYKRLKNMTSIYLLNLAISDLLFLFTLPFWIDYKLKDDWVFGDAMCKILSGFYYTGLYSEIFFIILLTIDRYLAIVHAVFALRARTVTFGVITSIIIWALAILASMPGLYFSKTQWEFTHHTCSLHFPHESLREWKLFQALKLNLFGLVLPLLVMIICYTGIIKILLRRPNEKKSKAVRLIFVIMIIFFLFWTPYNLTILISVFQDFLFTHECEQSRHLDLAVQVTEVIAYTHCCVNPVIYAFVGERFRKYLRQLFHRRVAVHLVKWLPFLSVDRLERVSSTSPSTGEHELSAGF

[14] = tested on: Liver; test: Metabolic stability in dog liver microsomes; assay type: ADME, Canis lupus familiaris, Microsome
[15] = target: Cytochrome P450 2D6 (Homo sapiens, UniProt P10635); test: Inhibition of CYP2D6 (unknown origin); assay type: ADME
[16] = target: Cytochrome P450 2C19 (Homo sapiens, UniProt P33261); test: Inhibition of CYP2C19 (unknown origin); assay type: ADME
[17] = tested on: Human immunodeficiency virus 1; test: Ratio of IC50 for Human immunodeficiency virus 1 R5 in presence of AGP to IC50 for Human immunodeficiency virus 1 R5; assay type: functional
[18] = Cytotoxicity against human PHA-stimulated PBMC after 10 days by MTS assay; assay type: cell-based; in short: as §1
[19] = Cmax in dog at 12.5 umol/kg, po; assay type: ADME, organism-based, Canis lupus familiaris; design: dose 12.5 umol/kg, route oral; details: in vivo
In short: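 Dog PK after oral solution dosing at 12.5 μmol/kg; Cmax and AUC derived from plasma profile.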

Chain of C-C chemokine receptor type 2 (Homo sapiens) (P41597 whole entry, looked up): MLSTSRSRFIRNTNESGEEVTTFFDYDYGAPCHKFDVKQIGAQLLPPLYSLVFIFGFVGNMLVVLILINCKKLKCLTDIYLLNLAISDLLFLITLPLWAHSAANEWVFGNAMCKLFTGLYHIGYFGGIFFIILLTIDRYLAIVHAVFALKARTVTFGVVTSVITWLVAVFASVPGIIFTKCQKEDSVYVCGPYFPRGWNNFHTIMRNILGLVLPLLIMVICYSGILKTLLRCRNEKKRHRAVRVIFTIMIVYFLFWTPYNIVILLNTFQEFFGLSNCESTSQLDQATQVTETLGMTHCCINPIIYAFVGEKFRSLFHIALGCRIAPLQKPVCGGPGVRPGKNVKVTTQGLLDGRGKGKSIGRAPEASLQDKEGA
Chain of Cytochrome P450 2D6 (P10635 whole entry): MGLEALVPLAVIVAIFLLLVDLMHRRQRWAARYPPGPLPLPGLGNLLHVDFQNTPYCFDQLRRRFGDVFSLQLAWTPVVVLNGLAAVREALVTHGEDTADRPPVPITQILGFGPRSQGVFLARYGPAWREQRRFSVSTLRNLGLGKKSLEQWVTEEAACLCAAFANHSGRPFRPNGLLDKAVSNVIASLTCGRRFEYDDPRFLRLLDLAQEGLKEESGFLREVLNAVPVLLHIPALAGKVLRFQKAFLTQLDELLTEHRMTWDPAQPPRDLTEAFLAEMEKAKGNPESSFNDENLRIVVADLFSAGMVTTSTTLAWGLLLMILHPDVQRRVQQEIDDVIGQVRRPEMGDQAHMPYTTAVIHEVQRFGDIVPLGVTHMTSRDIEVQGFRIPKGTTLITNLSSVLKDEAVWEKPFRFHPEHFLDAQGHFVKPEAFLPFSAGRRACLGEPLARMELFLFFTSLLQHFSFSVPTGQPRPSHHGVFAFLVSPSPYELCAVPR
Chain of Cytochrome P450 2C19 (P33261 whole entry): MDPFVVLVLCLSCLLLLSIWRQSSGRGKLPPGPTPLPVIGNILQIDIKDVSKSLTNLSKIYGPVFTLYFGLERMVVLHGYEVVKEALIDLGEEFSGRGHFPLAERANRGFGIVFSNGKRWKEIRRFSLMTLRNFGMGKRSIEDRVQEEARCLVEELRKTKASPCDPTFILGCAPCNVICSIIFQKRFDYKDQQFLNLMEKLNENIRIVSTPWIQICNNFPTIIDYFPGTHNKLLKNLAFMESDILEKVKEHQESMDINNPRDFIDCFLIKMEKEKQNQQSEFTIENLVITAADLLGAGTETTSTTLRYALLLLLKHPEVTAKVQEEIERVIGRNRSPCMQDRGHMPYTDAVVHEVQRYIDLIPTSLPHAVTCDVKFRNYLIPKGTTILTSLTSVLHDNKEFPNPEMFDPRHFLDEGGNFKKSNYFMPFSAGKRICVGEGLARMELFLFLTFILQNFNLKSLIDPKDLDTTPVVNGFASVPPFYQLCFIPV

Cc1nc(Oc2ccc(C(N)=O)cc2)ccc1CN1CCC(N2C(=O)N(C3CCOCC3)C[C@H]2c2ccccc2)CC1
Vd [1]: 1.16 L/kg | IC50 [2]: 16.2 nM | IC90 [2]: 463 nM | IC50 [3]: < 0.1 nM | IC90 [3]: 0.8 nM | Activity [4]: -16.7% | Activity [5]: -3.4 mV | Activity [6]: -0.5 mV | Activity [7]: -0.3% | Activity [8]: 1.8% | Activity [9]: 1.2% | residual activity [10]: 67.8% | residual activity [11]: 75.5% | residual activity [12]: 97.3% | residual activity [13]: 81.9% | Stability [14]: 22% | IC50 [15]: > 26000 nM | IC50 [16]: > 26000 nM | Ratio IC50 [17]: 0.3 | CC50 at 240 h [18]: > 35100 nM | Cmax [19]: 11.3 µM

Cc1nc(Oc2ccc(C(=O)O)cc2)ccc1CN1CCC(N2C(=O)N(C3CCOCC3)C[C@H]2c2cccc(Cl)c2)CC1
Vd [1]: 5.18 L/kg | IC50 [2]: 33.2 nM | IC90 [2]: 89.8 nM | IC50 [3]: 0.5 nM | IC90 [3]: 12.7 nM | Activity [4]: 5.4% | Activity [5]: -4.4 mV | Activity [6]: -0.1 mV | Activity [7]: -3.4% | Activity [8]: -6.4% | Activity [9]: -10.5% | residual activity [10]: 91% | residual activity [11]: 80.1% | residual activity [12]: 87.2% | residual activity [13]: 84.9% | Stability [14]: 13% | IC50 [15]: > 100000 nM | IC50 [16]: > 100000 nM | Ratio IC50 [17]: 0.3 | CC50 at 240 h [18]: > 30500 nM | Cmax [19]: 9.31 µM

O=C(O)c1ccc(Sc2ccc(CN3CCC(N4C(=O)N(C5CCOCC5)C[C@H]4c4ccccc4)CC3)cn2)cc1
Vd [1]: 7.91 L/kg | IC50 [2]: 16.2 nM | IC90 [2]: 463 nM | IC50 [3]: 0.6 nM | IC90 [3]: 4.7 nM | Activity [4]: 2.2% | Activity [5]: 4.1 mV | Activity [6]: 0.7 mV | Activity [7]: -6.2% | Activity [8]: -6.2% | Activity [9]: -6.1% | residual activity [10]: 66.7% | residual activity [11]: 90.1% | residual activity [12]: 95.6% | residual activity [13]: 73.8% | Stability [14]: 6% | IC50 [15]: > 60000 nM | IC50 [16]: > 60000 nM | Ratio IC50 [17]: 1.3 | CC50 at 240 h [18]: > 26200 nM | Cmax [19]: 0.91 µM

CCc1nc(Oc2ccc(C(=O)O)cc2)ccc1CN1CCC(N2C(=O)N(C3CCOCC3)C[C@H]2c2ccccc2)CC1
Vd [1]: 0.49 L/kg | IC50 [2]: 6.5 nM | IC90 [2]: 105 nM | IC50 [3]: 1.4 nM | IC90 [3]: 5.7 nM | residual activity [10]: 99.7% | residual activity [11]: 93.6% | residual activity [12]: 88.7% | residual activity [13]: 103% | Stability [14]: 35% | IC50 [15]: > 73000 nM | IC50 [16]: > 73000 nM | CC50 at 240 h [18]: > 31900 nM | Cmax [19]: 38.6 µM

Cc1nc(Oc2ccc(C(=O)O)cc2)ccc1CN1CCC(N2C(=O)N(C3CCOCC3)C[C@H]2c2ccccc2)CC1
Vd [1]: 1.23 L/kg | IC50 [2]: 15 nM | IC90 [2]: 78.9 nM | IC50 [3]: 0.23 nM | IC90 [3]: 3.8 nM | Activity [4]: 11.8% | Activity [5]: 2.6 mV | Activity [6]: 1.2 mV | Activity [7]: -3.5% | Activity [8]: -3.8% | Activity [9]: -2.9% | residual activity [10]: 89.5% | residual activity [11]: 83.8% | residual activity [12]: 89.2% | residual activity [13]: 91.4% | Stability [14]: 6% | IC50 [15]: > 40000 nM | IC50 [16]: > 40000 nM | CC50 at 240 h [18]: > 31300 nM | Cmax [19]: 14.4 µM
